From ChEMBL document CHEMBL1240328, “Selective compounds define Hsp90 as a major inhibitor of apoptosis in small-cell lung cancer” (Nat Chem Biol, 2007)
Calls of active or inactive are those of the source. The calls are words filed in the database; no cut-off is given here.

Experiments:
SK-BR-3 [1] = assay: Inhibition of HSP70-mediated antiapoptotic activity in human SKBR3 cells assessed as induction of cell growth arrest after 72 hrs by propidium iodide staining-based flow cytometry
SK-BR-3 [2] = assay: Inhibition of HSP70-mediated antiapoptotic activity in human SKBR3 cells assessed as increase in caspase-3 activity after 24 hrs by Western blot analysis; format: cell-based
[3] = molecular target: Heat shock protein HSP 90-beta (Homo sapiens) (UniProt P08238); assay: Inhibition of HSP90-mediated antiapoptotic activity in human MCF7 cells assessed as induction of caspase-3 cleavage at 50 uM after 24 hrs by Western blot analysis; format: cell-based
NCI-H526 [4] = assay: Inhibition of HSP70-mediated antiapoptotic activity in human NCI-H526 cells assessed as induction of PARP cleavage after 24 hrs by Western blot analysis; format: cell-based
Method in brief: (§1)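 NCI-H526 cells were treated for 24 h. PARP and caspase-3 cleavage were read by western blot of lysates in Tris/NaCl/NP-40 buffer. Apaf-1 complexes were immunoprecipitated with Apaf-1 antibody, using control IgG, then blotted.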

[5] = molecular target: Heat shock protein HSP 90-beta (Homo sapiens) (UniProt P08238); assay: Inhibition of HSP90-mediated antiapoptotic activity in human NCI-H526 cells assessed as induction of Akt degradation at 50 uM after 24 hrs by Western blot analysis; format: cell-based
[6] = molecular target: Heat shock protein HSP 90-beta (Homo sapiens) (UniProt P08238); assay: Inhibition of HSP90-mediated antiapoptotic activity in human MCF7 cells assessed as induction of PARP cleavage at 50 uM after 24 hrs by Western blot analysis; format: cell-based
[7] = molecular target: Heat shock protein HSP 90-beta (Homo sapiens) (UniProt P08238); assay: Inhibition of HSP90-mediated antiapoptotic activity in human SKBR3 cells assessed as induction of caspase-3 cleavage at 400 uM after 24 hrs by Western blot analysis; format: cell-based; conditions: SK-BR-3
Method in brief: (§2)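 SKBr3 cells at 60–70% confluence were exposed to drug or DMSO vehicle. Lysis was in 50 mM Tris pH 7.4, 150 mM NaCl, 1% NP-40, with protein measured by BCA. Lysates of 20–100 µg were run on SDS-PAGE, blotted to nitrocellulose, probed with primary antibodies and detected with a peroxidase-conjugated secondary (1:5,000). Loading was checked with β-actin or PI(3)K p85.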

[8] = molecular target: Heat shock protein HSP 90-beta (Homo sapiens) (UniProt P08238); assay: Inhibition of HSP90-mediated antiapoptotic activity in human MCF7 cells assessed as induction of caspase-9 cleavage at 50 uM after 24 hrs by Western blot analysis; format: cell-based
NCI-H526 [9] = assay: Inhibition of HSP70-mediated antiapoptotic activity in human NCI-H526 cells assessed as induction of caspase-3 cleavage after 24 hrs by Western blot analysis; format: cell-based; method in brief: as §1
SK-BR-3 [10] = assay: Inhibition of HSP70-mediated antiapoptotic activity in human SKBR3 cells assessed as release of Apaf-1 from chaperon complex after 24 hrs by Western blot analysis; format: cell-based
Method in brief: (§3)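 SKBr3 cells were treated for 24 h. Lysates were probed by western blot for caspase-3 and PARP cleavage. Apaf-1 complexes were pulled down with Apaf-1 antibody (with control IgG) and immunoblotted.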

[11] = molecular target: Heat shock protein HSP 90-beta (Homo sapiens) (UniProt P08238); assay: Inhibition of HSP90-mediated antiapoptotic activity in human SKBR3 cells assessed as induction of cell growth arrest at 50 uM after 24 hrs by propidium iodide staining-based flow cytometry; conditions: SK-BR-3
[12] = molecular target: Heat shock protein HSP 90-beta (Homo sapiens) (UniProt P08238); assay: Inhibition of HSP90-mediated antiapoptotic activity in human NCI-H526 cells assessed as reduction in BAD phosphorylation at 50 uM after 24 hrs by Western blot analysis; format: cell-based
[13] = molecular target: Heat shock protein HSP 90-beta (Homo sapiens) (UniProt P08238); assay: Inhibition of HSP90-mediated antiapoptotic activity in human SKBR3 cells assessed as induction of PARP cleavage at 50 uM after 24 hrs by Western blot analysis; format: cell-based; conditions: SK-BR-3; method in brief: as §2
SK-BR-3 [14] = assay: Inhibition of HSP70-mediated antiapoptotic activity in human SKBR3 cells assessed as induction of caspase-3 cleavage after 24 hrs by Western blot analysis; format: cell-based; method in brief: as §3
NCI-H526 [15] = assay: Inhibition of HSP70-mediated antiapoptotic activity in human NCI-H526 cells assessed as release of Apaf-1 from chaperon complex after 24 hrs by Western blot analysis; format: cell-based; method in brief: as §1
SK-BR-3 [16] = assay: Inhibition of HSP70-mediated antiapoptotic activity in human SKBR3 cells assessed as induction of PARP cleavage after 24 hrs by Western blot analysis; format: cell-based; method in brief: as §3
[17] = molecular target: Heat shock protein HSP 90-beta (Homo sapiens) (UniProt P08238); assay: Inhibition of HSP90-mediated antiapoptotic activity in human MCF7 cells assessed as induction of cell growth arrest at 50 uM after 24 hrs by propidium iodide staining-based flow cytometry
[18] = molecular target: Heat shock protein HSP 90-beta (Homo sapiens) (UniProt P08238); assay: Inhibition of HSP90-mediated antiapoptotic activity in human SKBR3 cells assessed as induction of caspase-9 cleavage at 200 uM after 24 hrs by Western blot analysis; format: cell-based; conditions: SK-BR-3
Method in brief: (§4)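 SKBr3 breast cancer cells at 60–70% confluence treated 24 h with compound or DMSO vehicle. Lysates in 50 mM Tris pH 7.4, 150 mM NaCl, 1% NP-40, quantified by BCA. 20–100 µg resolved by SDS-PAGE, blotted to nitrocellulose and probed for cleaved caspase-3, caspase-9 and PARP, using 1:5,000 peroxidase secondary. β-actin or PI(3)K p85 served as loading control.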

[19] = molecular target: Heat shock protein HSP 90-beta (Homo sapiens) (UniProt P08238); assay: Inhibition of HSP90-mediated antiapoptotic activity in human MCF7 cells assessed as induction of caspase-9 cleavage at 200 uM after 24 hrs by Western blot analysis; format: cell-based
[20] = molecular target: Heat shock protein HSP 90-beta (Homo sapiens) (UniProt P08238); assay: Inhibition of HSP90-mediated antiapoptotic activity in human SKBR3 cells assessed as induction of caspase-3 cleavage at 200 uM after 24 hrs by Western blot analysis; format: cell-based; conditions: SK-BR-3; method in brief: as §4
[21] = molecular target: Heat shock protein HSP 90-beta (Homo sapiens) (UniProt P08238); assay: Inhibition of HSP90-mediated antiapoptotic activity in human SKBR3 cells assessed as induction of PARP cleavage at 200 uM after 24 hrs by Western blot analysis; format: cell-based; conditions: SK-BR-3; method in brief: as §4
[22] = molecular target: Heat shock protein HSP 90-beta (Homo sapiens) (UniProt P08238); assay: Inhibition of HSP90-mediated antiapoptotic activity in human MCF7 cells assessed as induction of PARP cleavage at 200 uM after 24 hrs by Western blot analysis; format: cell-based
[23] = molecular target: Heat shock protein HSP 90-beta (Homo sapiens) (UniProt P08238); assay: Inhibition of HSP90-mediated antiapoptotic activity in human MCF7 cells assessed as induction of caspase-3 cleavage at 200 uM after 24 hrs by Western blot analysis; format: cell-based

Chain of Heat shock protein HSP 90-beta (Homo sapiens) (P08238 whole entry): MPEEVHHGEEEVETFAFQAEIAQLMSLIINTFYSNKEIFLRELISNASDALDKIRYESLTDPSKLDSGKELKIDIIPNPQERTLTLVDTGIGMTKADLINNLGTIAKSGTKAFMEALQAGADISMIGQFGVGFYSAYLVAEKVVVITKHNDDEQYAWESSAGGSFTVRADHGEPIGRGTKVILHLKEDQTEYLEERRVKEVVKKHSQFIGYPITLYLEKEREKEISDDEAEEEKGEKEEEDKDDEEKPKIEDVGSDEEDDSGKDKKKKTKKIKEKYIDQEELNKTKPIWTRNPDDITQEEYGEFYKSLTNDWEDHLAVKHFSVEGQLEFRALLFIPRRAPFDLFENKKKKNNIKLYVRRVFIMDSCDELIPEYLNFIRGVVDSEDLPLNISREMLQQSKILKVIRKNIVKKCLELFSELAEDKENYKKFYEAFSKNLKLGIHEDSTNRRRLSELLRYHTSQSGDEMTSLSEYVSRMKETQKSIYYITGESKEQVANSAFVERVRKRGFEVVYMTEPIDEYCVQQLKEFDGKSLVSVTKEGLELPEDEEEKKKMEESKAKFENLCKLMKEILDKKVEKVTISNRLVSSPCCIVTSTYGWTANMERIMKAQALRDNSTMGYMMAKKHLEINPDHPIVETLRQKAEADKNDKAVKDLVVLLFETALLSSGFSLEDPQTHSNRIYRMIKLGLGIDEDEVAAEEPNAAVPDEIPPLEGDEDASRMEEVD

`CCCCCCN(C(=O)CCCCCN1C(=O)NC(c2ccc(-c3ccccc3)cc2)C(C(=O)OCc2ccccc2)=C1C)C(C(=O)NCCCC)c1ccc(OCC(=O)OC)c(C(=O)OC)c1` (stereo not given) was tested, and the inhibition (SK-BR-3 [1]) was “Active”, the inhibition (SK-BR-3 [2]) was “Active” and the Activity [3] was “Active”. For the same compound, the inhibition (NCI-H526 [4]) was “inactive”, the Activity [5] was “Active” and the Activity [6] was “Active”. The Activity [7] was “Active”, the Activity [8] was “Active” and the inhibition (NCI-H526 [9]) was “inactive”. For the same compound, the inhibition (SK-BR-3 [10]) was “inactive”, the Activity [11] was “Active” and the inhibition [12] was “Active”. The Activity [13] was “Active”, the inhibition (SK-BR-3 [14]) was “Active” and the inhibition (NCI-H526 [15]) was “inactive”. The inhibition (SK-BR-3 [16]) was “Active” and the Activity [17] was “Active”.

For `O=c1c(O)c(-c2ccc(O)c(O)c2)oc2cc(O)cc(O)c12`, the Activity [18] was “inactive”, the inhibition (SK-BR-3 [1]) was “Active” and the inhibition (SK-BR-3 [2]) was “Active”. For the same compound, the Activity [19] was “inactive”, the inhibition (NCI-H526 [4]) was “inactive” and the inhibition (NCI-H526 [9]) was “inactive”. The Activity [20] was “inactive”, the Activity [21] was “inactive” and the Activity [22] was “inactive”. The inhibition (SK-BR-3 [14]) was “Active”, the inhibition (NCI-H526 [15]) was “inactive” and the inhibition (SK-BR-3 [16]) was “Active”. The Activity [23] was “inactive”.
